This note sets out measurements from ChEMBL document CHEMBL1250434, “A novel achiral seco-cyclopropylpyrido[e]indolone (CPyI) analog of CC-1065 and the duocarmycins: synthesis, DNA interactions, in vivo anticancer and anti-parasitic evaluation” (Bioorg Med Chem, 2010).

For test [1], the system named is L1210. The test can be described thus: Cytotoxicity against mouse L1210 cells after 3 days by MTT assay. Particulars: L1210, 72 h. Type of test: functional, cell-based. Summed up:
(§1)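 Murine tumour cells under continuous drug exposure for 3 days. Growth inhibition measured by MTT assay. IC50 is the concentration inhibiting growth by 50%.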

In test [2] the test system is Nucleic Acid. The test is described as follows: Binding affinity to pUC18 DNA assessed as DNA alkylating activity after 5 hrs by thermal cleavage assay. Format: nucleic-acid assay. The conditions noted are these: Escherichia coli. Summed up:
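PCR probe from the 749–956 region of pUC18. DNA precipitated and lyophilised, then heated at 90 °C for 30 min in sodium citrate buffer (pH 7.2) to cleave at alkylated adenines. Fragments resolved by electrophoresis.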

The test system of test [3] is Leishmania donovani. The test is described as follows: Antimicrobial activity against promastigotes of Leishmania donovani assessed as inhibition of cell proliferation after 72 hrs by alamar blue assay. Type of test: functional, organism-based. The method in brief:
(§2)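 Promastigotes at 5 × 10^4 cells/well in DME-L medium with 10% heat-inactivated FBS, hemin, xanthine and penicillin-streptomycin. Exposed to 0.03 nM to 64 µM compound for 72 h at 26 °C. Alamar blue added, incubated 15 h, dye reduction read by fluorescence ex 530/em 590 nm.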
A general note: The colour change of resazurin is a common sign of viable cells or microbes.

In test [4] the test system is Plasmodium falciparum. The test can be described thus: Antimicrobial activity against Plasmodium falciparum infected in human erythrocytes assessed as growth inhibition. Type of test: functional, organism-based. Summed up:
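P. falciparum grown in human erythrocytes at 3–5% hematocrit in complete medium. In vitro growth assay at six concentrations, in triplicate, in three independent experiments.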

Test [5] has as its system Trypanosoma brucei. The test is described as follows: Antimicrobial activity against procyclic form of Trypanosoma brucei 427 assessed as inhibition of cell proliferation after 72 hrs by alamar blue assay. Particulars: Trypanosoma brucei, 427, 72 h. Format: functional, organism-based. Summed up:
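T. brucei 427 procyclic forms grown in SDM 79 medium with 0.03 nM to 64 µM compound for 72 h at 26 °C. Proliferation read by Alamar blue reduction after a further 15 h, fluorescence ex 530/em 590 nm.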

In test [6] the test system is Leishmania mexicana. The test can be described thus: Antimicrobial activity against promastigotes of Leishmania mexicana assessed as inhibition of cell proliferation after 72 hrs by alamar blue assay. Type of test: functional, organism-based. Summed up:
as §2

Test [7] is described as follows: Cytotoxicity against mouse B16F0 cells after 3 days by MTT assay. Type of test: functional, cell-based. Particulars: B16F0, 72 h. Summed up:
as §1

Molecules are shown by their SMILES.

Usually IC50 stands for the point on the concentration scale where inhibition reaches its midpoint.

`COc1c(O)c2c(c3cc(C(=O)N4CCc5c4c(O)c(OC)c4[nH]c(C(=O)N6C[C@H]7C[C@@]78C6=CC(=O)c6[nH]cc(C)c68)cc54)[nH]c13)CCN2C(N)=O` [(+)-CC-1065] yielded an IC50 in test [1] of 0.03 nM.
In the case of `COc1cc2cc(C(=O)Nc3cc(N)c4ccccc4c3CCCl)[nH]c2c(OC)c1OC` [CENTANAMYCIN], in test [2], the Activity result was “Dose-dependent effect”. Besides, the IC50 in test [3] was 13 nM; in test [4] it was 1.8 nM; in test [5], 1.9 nM; in test [6] it was 1020 nM; in test [1] it was 55 nM; in test [7] it was 27 nM.
